Laboratory results taken from ChEMBL document CHEMBL5608214, “Novel tetrasubstituted 5-Arylamino pyrazoles able to interfere with angiogenesis and Ca2+ mobilization” (Eur J Med Chem, 2024).
Calls of active or inactive are those of the source. No cut-off for these calls is given here.

Legend:
HUVEC [1] = assay: Anti-angiogenetic activity in human HUVEC cells assessed as number of tube branching points at 10 uM incubated for 12 hrs by microscopy; format: functional
How it was run: (§1)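 HUVEC seeded at 2 × 10⁴ cells/well onto gelled Matrigel (mixed 1:1 with EGM-2, set 30 min at 37 °C). Cells were exposed to test agents at 10 μM for 12 h with no stimulus; untreated wells served as control. Tube long axis and branching points were counted in 10 random fields per well at 10× (Angiogenesis Analyzer), giving mean tube length per well. Mean of at least three independent experiments.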

HUVEC [2] = assay: Anti-angiogenetic activity in human HUVEC cells assessed as relative tube length at 10 uM incubated for 12 hrs by microscopy; format: functional; how it was run: as §1
MCF7 = assay: Antiproliferative activity against human MCF7 cells assessed as cell growth at 10 uM incubated for 48 hrs by MTT assay relative to control; format: functional; settings: read-out: Activity
How it was run: (§2)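 Cells in DMEM with 10 % FBS, 2 mM glutamine and pen-strep, 37 °C, 5 % CO₂, plated to reach 80–90 % confluence at endpoint. At 16 h, compounds were added from a 10 mM DMSO stock to 10 μM final. After 48 h, MTT (2 mg/mL in PBS) was added for 4 h, formazan dissolved in DMSO, and OD read at 570 nm. Results are % of solvent control; three runs, six replicates each, mean ± SD.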

SK-OV-3 = assay: Antiproliferative activity against human SK-OV-3 cells assessed as cell growth at 10 uM incubated for 48 hrs by MTT assay relative to control; format: functional; settings: read-out: Activity; how it was run: as §2
MDA-MB-231 = assay: Antiproliferative activity against human MDA-MB-231 cells assessed as cell growth at 10 uM incubated for 48 hrs by MTT assay relative to control; format: functional; settings: read-out: Activity; how it was run: as §2
[3] = Antiproliferative activity against human HUVEC cells assessed as cell growth at 10 uM incubated for 48 hrs by MTT assay relative to control; format: toxicity, cell-based; settings: read-out: Activity; how it was run: as §2
SK-MEL-28 = assay: Antiproliferative activity against human SK-MEL-28 cells assessed as cell growth at 10 uM incubated for 48 hrs by MTT assay relative to control; format: functional; settings: read-out: Activity; how it was run: as §2
SK-BR-3 = assay: Antiproliferative activity against human SK-BR-3 cells assessed as cell growth at 10 uM incubated for 48 hrs by MTT assay relative to control; format: functional; settings: read-out: Activity; how it was run: as §2
A549 = assay: Antiproliferative activity against human A549 cells assessed as cell growth at 10 uM incubated for 48 hrs by MTT assay relative to control; format: functional; settings: read-out: Activity; how it was run: as §2
[4] = Antiproliferative activity against human GM06114 cells assessed as cell growth at 10 uM incubated for 48 hrs by MTT assay relative to control; format: toxicity, cell-based; settings: read-out: Activity; how it was run: as §2
HeLa = assay: Antiproliferative activity against human HeLa cells assessed as cell growth at 10 uM incubated for 48 hrs by MTT assay relative to control; format: functional; settings: read-out: Activity; how it was run: as §2
HepG2 = assay: Antiproliferative activity against human HepG2 cells assessed as cell growth at 10 uM incubated for 48 hrs by MTT assay relative to control; format: functional; settings: read-out: Activity; how it was run: as §2
HUVEC [5] = assay: Inhibition of cell invasion in human HUVEC cells assessed as number of cells at 10 uM incubated for 24 hrs by transwell assay; format: functional
How it was run: (§3)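 Transwell inserts with 8.0 pore size were coated with Matrigel 1:3 in serum-free medium. HUVEC (2 × 10⁴/insert) went in serum-free medium in the upper chamber, with treatments (10 μM) in growth medium below, for 24 h at 37 °C. Filters were fixed in 4 % paraformaldehyde then methanol and stained with 0.5 % crystal violet. Cells on the lower surface were counted in ten random fields at 10×. n = 3.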

HUVEC [6] = assay: Anti-angiogenetic activity in human HUVEC cells assessed as number of tube branching points at 10 uM incubated for 12 hrs in presence of tumor secretome from human MIA PaCa-2 cell supernatant by microscopy (reference value: 17); format: functional
HUVEC [7] = assay: Anti-angiogenetic activity in human HUVEC cells assessed as reduction in tube branching at 10 uM incubated for 12 hrs by microscopy; format: functional, cell-based; how it was run: as §1
HUVEC [8] = assay: Inhibition of cell invasion in human HUVEC cells at 10 uM incubated for 24 hrs by transwell assay; format: functional, cell-based; how it was run: as §3
HUVEC [9] = assay: Effect on conformation of actin filament organization in human HUVEC cells at 10 uM treated for 24 hrs by immunofluorescence assay; format: functional, cell-based
How it was run: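 HUVEC were left untreated or treated 24 h at 10 μM final. Cells were then fixed on coverslips in 4 % paraformaldehyde, permeabilized with 0.2 % Triton X-100 and blocked with 20 % goat serum. F-actin was stained with FITC-phalloidin (5 µg/ml, 2 h, room temperature, dark) and nuclei with Hoechst 33342. Cells were imaged by confocal microscopy.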

HUVEC [10] = assay: Anti-angiogenetic activity in human HUVEC cells assessed as relative tube length at 10 uM incubated for 12 hrs in presence of tumor secretome from human MIA PaCa-2 cell supernatant by microscopy (reference value: 108); format: functional
[11] = Effect on intracellular calcium signaling in human HUVEC cells assessed as inhibition of calcium mobilization by measuring fluorescence intensity at 10 uM incubated for 1 hr by Fluo-4 a.m. cytofluorimetric assay relative to control; format: functional; design: scale not given: the % may be the effect or the level left
How it was run: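 Trypsinized HUVEC at 5 × 10⁵/ml were treated with compounds at 10 μM in PBS for 1 h at room temperature, washed, then loaded with 2.5 μM Fluo-4 AM (0.06 % DMSO final) for 45 min at 37 °C. Fluorescence was read by flow cytometry with a 530/30 filter. Ionomycin served as positive control and EDTA (added 15 min before) as negative control. n = 3, mean ± SD.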

HUVEC [12] = assay: Inhibition of cell migration in human HUVEC cells at 10 uM incubated for 24 hrs by wound healing assay; format: functional, cell-based
How it was run: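 Confluent HUVEC monolayers (2 × 10⁵/well, 24 h) were scratched with a p10 tip and treated at 10 μM with mitomycin C 10 μg/ml to block mitosis. Wounds were photographed at 0 and 24 h (4× phase contrast). Migration was taken as the change in distance covered by the wound edges. n = 3 independent experiments, mean ± SD.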

HUVEC [13] = assay: Anti-angiogenetic activity in human HUVEC cells assessed as reduction in tube length at 10 uM incubated for 12 hrs by microscopy; format: functional, cell-based; how it was run: as §1

Structure (SMILES) | Activity (HUVEC [1]) | Activity (HUVEC [2]) | growth at 10 µM (MCF7) | growth at 10 µM (SK-OV-3) | growth at 10 µM (MDA-MB-231) | viability at 48 h, 10 µM [3] | growth at 10 µM (SK-MEL-28) | growth at 10 µM (SK-BR-3) | growth at 10 µM (A549) | viability at 48 h, 10 µM [4] | growth at 10 µM (HeLa) | growth at 10 µM (HepG2) | further results
CCOC(=O)c1c(Nc2ccc(C)cc2)nn(CC(O)c2ccccc2)c1N (stereo not given) | 17 | 48 | – | – | – | – | – | – | – | – | – | – | –
CCOC(=O)c1c(Nc2cccc(C(F)(F)F)c2)nn(CC(O)c2ccccc2)c1N (stereo not given) | – | – | 99% | 108% | 162% | 92% | 124% | 122% | 88% | 80% | 107% | 131% | –
CCCC(O)Cn1nc(Nc2ccccc2)c(C(=O)OCC)c1N (stereo not given) | <15 | <20 | 110% | 104% | 103% | 100% | 97% | 107% | 115% | 112% | 97% | 106% | Activity (HUVEC [5]): 364; Activity (HUVEC [6]): ~8; Activity (HUVEC [7]): Active; inhibition (HUVEC [8]): Active; Activity (HUVEC [9]): Active; Activity (HUVEC [10]): 55; Activity [11]: 23%; inhibition (HUVEC [12]): Active; Activity (HUVEC [13]): Active
CCCC(O)Cn1ncc(C(=O)OCC)c1NC(=O)Nc1cccc(C(F)(F)F)c1 (stereo not given) | 19 | 21 | – | – | – | – | – | – | – | – | – | – | Activity (HUVEC [5]): 383; Activity (HUVEC [9]): Active; Activity [11]: 20%
CCCC(O)Cn1nc(Nc2cccc3ccccc23)c(C(=O)OCC)c1N (stereo not given) | <15 | <20 | 109% | 108% | 106% | 94% | 103% | 110% | 86% | 104% | 82% | 104% | –
CCCC(O)Cn1nc(Nc2ccccc2Cl)c(C(=O)OCC)c1N (stereo not given) | – | – | 110% | 102% | 107% | 95% | 132% | 121% | 106% | 85% | 116% | 119% | –
CCOC(=O)c1c(Nc2ccccc2Cl)nn(CC(O)c2ccccc2)c1N (stereo not given) | – | – | 112% | 100% | 115% | 93% | 136% | 117% | 72% | 63% | 98% | 111% | –
CCCC(O)Cn1nc(Nc2cccc(C(F)(F)F)c2)c(C(=O)OCC)c1N (stereo not given) | – | – | 80% | 102% | 109% | 100% | 113% | 118% | 66% | 71% | 77% | 69% | –
